Laboratory results: ChEMBL document CHEMBL1122401, “Synthesis and pharmacological activity of 6-[(E)-2-(2,6,6-trimethyl-1-cyclohexen-1-yl)ethen-1-yl]- and 6-(1,2,3,4-tetrahydro-1,1,4,4-tetramethyl-6-naphthyl)-2-naphthalenecarboxylic acids” (1983)

Key:
[1] = test system: Cricetinae gen. sp.; assay: Reversal of keratinization process in hamster tracheal organ culture at concentration of 10e-11 M expressed as percent of active cultures out of 5 cultures; type: functional, Trachea
[2] = molecular target: T1, Ornithine decarboxylase (Mus musculus) (UniProt P00860); assay: Percent inhibition of induction of ODC(ornithine decarboxylase) by TPA in mouse skin at a dose of 17.0 nmol
T1 sequence (whole entry): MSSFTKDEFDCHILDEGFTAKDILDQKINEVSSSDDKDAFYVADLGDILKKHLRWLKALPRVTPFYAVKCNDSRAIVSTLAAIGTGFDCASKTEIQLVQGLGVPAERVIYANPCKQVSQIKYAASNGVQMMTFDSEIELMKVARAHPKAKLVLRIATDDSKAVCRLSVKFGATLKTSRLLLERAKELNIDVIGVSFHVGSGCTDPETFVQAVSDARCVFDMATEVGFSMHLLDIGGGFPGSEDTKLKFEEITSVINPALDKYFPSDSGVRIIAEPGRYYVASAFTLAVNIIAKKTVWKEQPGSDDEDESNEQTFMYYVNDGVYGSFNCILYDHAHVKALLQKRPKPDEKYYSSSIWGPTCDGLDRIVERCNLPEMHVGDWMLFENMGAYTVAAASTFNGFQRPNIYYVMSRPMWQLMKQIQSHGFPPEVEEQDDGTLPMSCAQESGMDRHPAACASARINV
In short: (§1)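 ODC induction by the tumour-promoting phorbol ester TPA, measured in mouse dorsal epidermis. Retinoid was tested at 1.7 or 17 nmol dose levels. Activity is expressed as a percentage of that of retinoic acid at the same dose.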

[3] = test system: Cricetinae gen. sp.; assay: Reversal of keratinization process in hamster tracheal organ culture at concentration of 10e-9 M expressed as percent of active cultures out of 12 cultures; type: functional, Trachea
[4] = molecular target: T1, Ornithine decarboxylase (Mus musculus); assay: Percent inhibition of induction of ODC(ornithine decarboxylase) by TPA in mouse skin at a dose of 1.7 nmol; in short: as §1
[5] = test system: Cricetinae gen. sp.; assay: Reversal of keratinization process in hamster tracheal organ culture at concentration of 10e-8 M expressed as percent of active cultures out of 7 cultures; type: functional, Trachea
[6] = test system: Cricetinae gen. sp.; assay: Reversal of keratinization process in hamster tracheal organ culture at concentration of 10e-10 M expressed as percent of active cultures out of 13 cultures; type: functional, Trachea
[7] = Relative activity as reciprocal of the ratio of ED50 (retinoid) / ED50 (retinoic acid) when control was 6 x 10e-12; type: functional
[8] = Relative activity as reciprocal of the ratio of ED50 (retinoid) / ED50 (retinoic acid) when control was 7 x 10e-12; type: functional
[9] = test system: Cricetinae gen. sp.; assay: Reversal of keratinization process in hamster tracheal organ culture at concentration of 10e-11 M expressed as percent of active cultures out of 22 cultures; type: functional, Trachea
[10] = test system: Cricetinae gen. sp.; assay: Reversal of keratinization process in hamster tracheal organ culture at concentration of 10e-10 M expressed as percent of active cultures out of 22 cultures; type: functional, Trachea
[11] = test system: Cricetinae gen. sp.; assay: Reversal of keratinization process in hamster tracheal organ culture at concentration of 10e-12 M expressed as percent of active cultures out of 15 cultures; type: functional, Trachea
[12] = test system: Cricetinae gen. sp.; assay: Reversal of keratinization process in hamster tracheal organ culture at concentration of 10e-9 M expressed as percent of active cultures out of 7 cultures; type: functional, Trachea
[13] = Relative activity as reciprocal of the ratio of ED50 (retinoid) / ED50 (retinoic acid) when control was 3 x 10e-11; type: functional

Structure (SMILES)	Active culture [1] [%]	inhibition [2] [%]	Active culture [3] [%]	inhibition [4] [%]	Active culture [5] [%]	Active culture [6] [%]	Ratio [7]	Ratio [8]	Active culture [9] [%]	Active culture [10] [%]	Active culture [11] [%]	Active culture [12] [%]	Ratio [13]
CC1=C(/C=C/c2ccc3cc(C(=O)O)ccc3c2)C(C)(C)CCC1	20	48	92	30	100	46	0.4						
CC1(C)CCC(C)(C)c2cc(-c3ccc4cc(C(=O)O)ccc4c3)ccc21		80		56				> 10	77	95	27	100	
CC1=C(/C=C/C(C)=C/c2ccc(C(=O)O)cc2)C(C)(C)CCC1													1
